In brackets after ≈: the same amount, converted by molar mass.
Columns and labels:
Klebsiella pneumoniae [1] = assay: Antibacterial activity against ESBL positive Klebsiella pneumoniae ATCC 700603 after 24 hrs by resazurin dye based microdilution assay; format: functional; conditions: Klebsiella pneumoniae, 700603, 24 h
In short: (§1)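 MIC taken as the lowest concentration giving visible inhibition and/or by resazurin (1 mg/mL). Gentamicin was the control. Run in duplicate, repeated at least three times.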

Klebsiella pneumoniae [2] = assay: Antibacterial activity against carbapenemase positive Klebsiella pneumoniae BAA 1705 after 24 hrs by resazurin dye based microdilution assay; format: functional; conditions: BAA 1705, 24 h; in short: as §1
Leishmania panamensis = assay: Antileshmanial activity against EpiR/GFP fused Leishmania panamensis MHOM/CO/87/UA140 intracellular amastigotes infected in human […] cells after 72 hrs by flow cytometric method; format: functional, cell-based; conditions: MHOM/CO/87/UA140, 72 h
In short: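 PMA-treated U-937 cells (3 × 10^5 cells/mL) infected with stationary-phase GFP L. panamensis promastigotes (15:1), 3 h at 34 °C, then washed. After 24 h, compounds added at 50, 12.5, 3.125 and 0.78 µg/mL for 72 h at 37 °C. EC50 by Probit; triplicate, two experiments.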

Candida albicans [3] = assay: Antifungal activity against Candida albicans ATCC 10231 incubated for 48 hrs under dark condition by broth microdilution method; format: functional; conditions: ATCC 10231, 48 h
In short: (§2)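 CLSI M27-A3 broth microdilution in RPMI-1640, DMSO ≤1%, compounds at 250-0.98 µg/mL final. Inoculum 1-5 × 10^3 CFU/mL. Incubated 48 h at 30 °C in a moist dark chamber, read at OD405. MIC80 and MIC50 taken from % inhibition dose-response curves (mean ± SEM, triplicate). Amphotericin B was the positive control.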

Cryptococcus neoformans [4] = assay: Antifungal activity against Cryptococcus neoformans ATCC 32264 incubated for 48 hrs under dark condition by broth microdilution method; format: functional; conditions: ATCC 32264, 48 h; in short: as §2
Candida albicans [5] = assay: Growth inhibition of Candida albicans ATCC 10231 at 250 ug/ml incubated for 48 hrs under dark condition by broth microdilution method relative to control; format: functional; conditions: ATCC 10231, 48 h, read-out: GI
In short: (§3)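 CLSI M27-A3 broth microdilution in RPMI-1640, DMSO ≤1%. Inoculum 1-5 × 10^3 CFU/mL. Incubated 48 h at 30 °C, dark. % inhibition = 100 − (OD405 test − sterility control)/(OD405 growth control − sterility control), with growth and sterility control wells. Triplicate.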

Candida albicans [6] = assay: Growth inhibition of Candida albicans ATCC 10231 at 125 ug/ml incubated for 48 hrs under dark condition by broth microdilution method relative to control; format: functional; conditions: ATCC 10231, 48 h, read-out: GI; in short: as §3
Candida albicans [7] = assay: Growth inhibition of Candida albicans ATCC 10231 at 62.5 ug/ml incubated for 48 hrs under dark condition by broth microdilution method relative to control; format: functional; conditions: ATCC 10231, 48 h, read-out: GI; in short: as §3
Candida albicans [8] = assay: Growth inhibition of Candida albicans ATCC 10231 at 31.25 ug/ml incubated for 48 hrs under dark condition by broth microdilution method relative to control; format: functional; conditions: ATCC 10231, 48 h, read-out: GI; in short: as §3
Candida albicans [9] = assay: Growth inhibition of Candida albicans ATCC 10231 at 15.62 ug/ml incubated for 48 hrs under dark condition by broth microdilution method relative to control; format: functional; conditions: ATCC 10231, 48 h, read-out: GI; in short: as §3
Candida albicans [10] = assay: Growth inhibition of Candida albicans ATCC 10231 at 7.8 ug/ml incubated for 48 hrs under dark condition by broth microdilution method relative to control; format: functional; conditions: ATCC 10231, 48 h, read-out: GI; in short: as §3
Candida albicans [11] = assay: Growth inhibition of Candida albicans ATCC 10231 at 3.4 ug/ml incubated for 48 hrs under dark condition by broth microdilution method relative to control; format: functional; conditions: ATCC 10231, 48 h, read-out: GI
Cryptococcus neoformans [12] = assay: Growth inhibition of Cryptococcus neoformans ATCC 32264 at 250 ug/ml incubated for 48 hrs under dark condition by broth microdilution method relative to control; format: functional; conditions: ATCC 32264, 48 h, read-out: GI; in short: as §3
Cryptococcus neoformans [13] = assay: Growth inhibition of Cryptococcus neoformans ATCC 32264 at 125 ug/ml incubated for 48 hrs under dark condition by broth microdilution method relative to control; format: functional; conditions: ATCC 32264, 48 h, read-out: GI; in short: as §3
Cryptococcus neoformans [14] = assay: Growth inhibition of Cryptococcus neoformans ATCC 32264 at 62.5 ug/ml incubated for 48 hrs under dark condition by broth microdilution method relative to control; format: functional; conditions: ATCC 32264, 48 h, read-out: GI; in short: as §3
Cryptococcus neoformans [15] = assay: Growth inhibition of Cryptococcus neoformans ATCC 32264 at 31.25 ug/ml incubated for 48 hrs under dark condition by broth microdilution method relative to control; format: functional; conditions: ATCC 32264, 48 h, read-out: GI; in short: as §3
Cryptococcus neoformans [16] = assay: Growth inhibition of Cryptococcus neoformans ATCC 32264 at 15.62 ug/ml incubated for 48 hrs under dark condition by broth microdilution method relative to control; format: functional; conditions: ATCC 32264, 48 h, read-out: GI; in short: as §3
Cryptococcus neoformans [17] = assay: Growth inhibition of Cryptococcus neoformans ATCC 32264 at 7.8 ug/ml incubated for 48 hrs under dark condition by broth microdilution method relative to control; format: functional; conditions: ATCC 32264, 48 h, read-out: GI; in short: as §3
Cryptococcus neoformans [18] = assay: Growth inhibition of Cryptococcus neoformans ATCC 32264 at 3.4 ug/ml incubated for 48 hrs under dark condition by broth microdilution method relative to control; format: functional; conditions: ATCC 32264, 48 h, read-out: GI
Staphylococcus aureus [19] = assay: Antibacterial activity against methicillin-sensitive Staphylococcus aureus ATCC 25923 after 24 hrs by resazurin dye based microdilution assay; format: functional; conditions: ATCC 25923, 24 h; in short: as §1
Staphylococcus aureus [20] = assay: Antibacterial activity against methicillin-resistant Staphylococcus aureus ATCC 43300 after 24 hrs by resazurin dye based microdilution assay; format: functional; conditions: ATCC 43300, 24 h
In short: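 Broth microdilution in Mueller Hinton broth, inoculum 5 × 10^5 – 8 × 10^5. Compound stocks diluted in MHB with 5% DMSO and 0.1% Tween 80. Incubation 24 h at 35-37 °C. MIC is the lowest concentration with visible growth inhibition and/or by resazurin (1 mg/mL) read-out. Gentamicin as control. Run in duplicate, replicated at least three times.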

Staphylococcus aureus [21] = assay: Antibacterial activity against vancomycin-intermediate Staphylococcus aureus after 24 hrs by resazurin dye based microdilution assay; format: functional; in short: as §1
Escherichia coli = assay: Antibacterial activity against Escherichia coli ATCC 25922 after 24 hrs by resazurin dye based microdilution assay; format: functional; conditions: ATCC 25922, 24 h; in short: as §1
Pseudomonas aeruginosa = assay: Antibacterial activity against Pseudomonas aeruginosa ATCC 27853 after 24 hrs by resazurin dye based microdilution assay; format: functional; conditions: ATCC 27853, 24 h; in short: as §1
Neisseria gonorrhoeae = assay: Antibacterial activity against beta lactamase positive Neisseria gonorrhoeae ATCC 31426 by oxidase test; format: functional
In short: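 Agar dilution MIC on GC agar with 1% isovitalex containing increasing compound concentrations. Plates inoculated with about 1×10^4 CFU (5 µL). MIC is the lowest concentration that inhibited growth, with growth confirmed by oxidase test. Run in duplicate, repeated at least three times.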

Plasmodium falciparum = assay: Antiplasmodial activity against chloroquine-sensitive Plasmodium falciparum 3D7 assessed as reduction in parasitic LDH activity after 48 hrs by Malstat reagent based […] method; format: functional; conditions: 3D7, 48 h
In short: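 Unsynchronized P. falciparum 3D7 at 0.5% parasitemia and 1% hematocrit in RPMI with 3% Albumax II. Exposed to 100, 25, 6.25 and 1.56 µg/mL for 48 h at 37 °C under 90% N2/5% CO2/5% O2. After three freeze-thaw cycles, LDH measured with Malstat and NBT/PES, 1 h in the dark, read at 650 nm. IC50 by Probit; triplicate, ≥2 experiments.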

U-937 = assay: Cytotoxicity against human U937 cells after 72 hrs by MTT assay; format: cell-based; conditions: u-937, 72 h
In short: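 Exponentially growing U-937 at 1 × 10^5 cells/mL in RPMI-1640 with 10% FBS were exposed to 200, 50, 12.5 and 3.125 µg/mL for 72 h at 37 °C, 5% CO2. MTT for 3 h, stopped with isopropanol/SDS, formazan read at 570 nm, blank-corrected. LC50 by Probit from % viability against untreated cells. Triplicate, at least two independent experiments.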

Trypanosoma cruzi = assay: Antitrypanosomal activity against Trypanosoma cruzi Tulahuen intracellular amastigote harboring LacZ infected in human U937 cells after 72 hrs by CPRG/Nonidet reagent based spectrophotometric method; format: functional, cell-based; conditions: U-937, 72 h
In short: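 U-937 cells at 2.5 × 10^5 cells/mL in RPMI-1640 with 10% serum and 0.1 µg/mL PMA were infected with β-galactosidase-transfected Tulahuen epimastigotes at 5 parasites per cell. Infected cells were exposed to 50, 12.5, 3.125 and 0.78 µg/mL for 72 h. CPRG (100 uM) and 0.1% Nonidet P-40 were added for 3 h, read at 570 nm. EC50 by Probit. Triplicate, at least two experiments; benznidazole as reference.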

SMILES | MIC (Klebsiella pneumoniae [1]) [mg/L] | MIC (Klebsiella pneumoniae [2]) [mg/L] | EC50 (Leishmania panamensis) [mg/L] | MIC50 (Candida albicans [3]) [mg/L] | MIC80 (Candida albicans [3]) [mg/L] | MIC50 (Cryptococcus neoformans [4]) [mg/L] | MIC80 (Cryptococcus neoformans [4]) [mg/L] | inhibition of growth at 250 µg/mL (Candida albicans [5]) [%] | inhibition of growth at 125 µg/mL (Candida albicans [6]) [%] | inhibition of growth at 62.5 µg/mL (Candida albicans [7]) [%] | inhibition of growth at 31.25 µg/mL (Candida albicans [8]) [%] | inhibition of growth at 15.62 µg/mL (Candida albicans [9]) [%] | inhibition of growth at 7.8 µg/mL (Candida albicans [10]) [%] | inhibition of growth at 3.4 µg/mL (Candida albicans [11]) [%] | inhibition of growth at 250 µg/mL (Cryptococcus neoformans [12]) [%] | inhibition of growth at 125 µg/mL (Cryptococcus neoformans [13]) [%] | inhibition of growth at 62.5 µg/mL (Cryptococcus neoformans [14]) [%] | inhibition of growth at 31.25 µg/mL (Cryptococcus neoformans [15]) [%] | inhibition of growth at 15.62 µg/mL (Cryptococcus neoformans [16]) [%] | inhibition of growth at 7.8 µg/mL (Cryptococcus neoformans [17]) [%] | also measured
COc1ccc(C2=NN(C(C)=O)C(c3cccc(Nc4ccnc5cc(Cl)ccc45)c3)C2)cc1 (stereo not given) | > 1000 | > 1000 | 2.98 (≈ 6.33 µM) | ≥ 250 | ≥ 250 | 250 (≈ 531 µM) | ≥ 250 | 37.5 | 33.4 | 20.4 | 16.9 | 14.2 | 7.64 | 6.14 | 72.2 | 45 | 22.4 | 20.2 | 13.9 | 7.99 | inhibition of growth at 3.4 µg/mL (Cryptococcus neoformans [18]): 4.82%; MIC (Staphylococcus aureus [19]): > 1000 mg/L; MIC (Staphylococcus aureus [20]): > 1000 mg/L; MIC (Staphylococcus aureus [21]): > 1000 mg/L; MIC (Escherichia coli): > 1000 mg/L; MIC (Pseudomonas aeruginosa): > 1000 mg/L; MIC (Neisseria gonorrhoeae): > 1000 mg/L; EC50 (Plasmodium falciparum): 13.8 mg/L (≈ 29.3 µM); LC50 (U-937): 4.9 mg/L (≈ 10.4 µM); EC50 (Trypanosoma cruzi): 3.44 mg/L (≈ 7.3 µM)
COc1cc(C2=NN(c3cc(Cl)cc(Cl)c3)C(c3cccc(Nc4ccnc5cc(Cl)ccc45)c3)C2)cc(OC)c1OC (stereo not given) | > 1000 | > 1000 | 16.5 (≈ 26 µM) | ≥ 250 | ≥ 250 | ≥ 250 | ≥ 250 | 20.3 | 10.6 | 5.81 | 5.79 | 2.69 | 1.1 | 0.27 | 25.6 | 6.13 | 3.82 | 3.54 | 3.54 | 3.27 | inhibition of growth at 3.4 µg/mL (Cryptococcus neoformans [18]): 0%; MIC (Staphylococcus aureus [19]): > 1000 mg/L; MIC (Staphylococcus aureus [20]): > 1000 mg/L; MIC (Staphylococcus aureus [21]): > 1000 mg/L; MIC (Escherichia coli): > 1000 mg/L; MIC (Pseudomonas aeruginosa): > 1000 mg/L; MIC (Neisseria gonorrhoeae): > 1000 mg/L; EC50 (Plasmodium falciparum): 10.9 mg/L (≈ 17.2 µM); LC50 (U-937): > 200 mg/L; EC50 (Trypanosoma cruzi): 21.9 mg/L (≈ 34.6 µM)

Source: ChEMBL document CHEMBL4038284, “Synthesis of novel quinoline-based 4,5-dihydro-1H-pyrazoles as potential anticancer, antifungal, antibacterial and antiprotozoal agents” (Eur J Med Chem, 2017)
